In brackets after ≈: the same amount, converted by molar mass. Activity calls are given as the source filed them. No cut-off for these calls is given here.
What was measured:
Mycobacterium avium = experiment: Antitubercular activity against Mycobacterium avium CNCTC My 330/88 assessed as inhibition of bacterial growth measured after 21 days of incubation by Sulas semisynthetic medium based assay; format: functional; details: CNCTC My 330/88, 504 h, time 21 day
In short: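 M. avium was tested by the micromethod in Sula's semisynthetic medium. Compounds in DMSO at 1000 to 0.5 μmol/L. Incubation at 37 °C, read at 14 and 21 days. MIC is the lowest concentration giving >99% growth inhibition.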

Mycobacterium kansasii [1] = experiment: Antitubercular activity against Mycobacterium kansasii CNCTC My 235/80 assessed as inhibition of bacterial growth measured after 14 days of incubation by Sulas semisynthetic medium based assay; format: functional; details: CNCTC My 235/80, 336 h, time 14 day
In short: (§1)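 Micromethod in Sula's semisynthetic medium. MIC is the lowest concentration inhibiting >99% of the mycobacterial population. Isoniazid was the standard.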

Mycobacterium kansasii [2] = experiment: Antitubercular activity against Mycobacterium kansasii CNCTC My 235/80 assessed as inhibition of bacterial growth measured after 21 days of incubation by Sulas semisynthetic medium based assay; format: functional; details: CNCTC My 235/80, 504 h, time 21 day; in short: as §1
[3] = test system: Mycobacterium tuberculosis; experiment: Antimycobacterial activity against MDR clinical isolate Mycobacterium tuberculosis PRAHA 1 assessed as inhibition of mycobacterial growth measured after 14 to 21 days of incubation by Sulas semisynthetic medium based assay; format: functional; details: time 14-21 day
In short: (§2)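 Clinical MDR/XDR M. tuberculosis isolates were tested by the Sula's semisynthetic medium micromethod. Compounds in DMSO at 1000 to 0.5 μmol/L, in twofold-type steps. Incubation at 37 °C, read at 14 and 21 days. MIC99 is the lowest concentration inhibiting >99% of growth. Drug resistance or susceptibility of each isolate is to amikacin, clofazimine, gentamicin, ofloxacin, streptomycin and the others listed.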

[4] = test system: Mycobacterium tuberculosis; experiment: Antimycobacterial activity against XDR clinical isolate Mycobacterium tuberculosis PRAHA 1 assessed as inhibition of mycobacterial growth measured after 14 to 21 days of incubation by Sulas semisynthetic medium based assay; format: functional; details: time 14-21 day; in short: as §2
[5] = test system: Mycobacterium tuberculosis; experiment: Antimycobacterial activity against MDR clinical isolate Mycobacterium tuberculosis PRAHA 131 assessed as inhibition of mycobacterial growth measured after 14 to 21 days of incubation by Sulas semisynthetic medium based assay; format: functional; details: time 14-21 day; in short: as §2
[6] = test system: Mycobacterium tuberculosis; experiment: Antimycobacterial activity against MDR clinical isolate Mycobacterium tuberculosis 9449/2007 assessed as inhibition of mycobacterial growth measured after 14 to 21 days of incubation by Sulas semisynthetic medium based assay; format: functional; details: time 14-21 day; in short: as §2
[7] = test system: Mycobacterium tuberculosis; experiment: Antimycobacterial activity against XDR clinical isolate Mycobacterium tuberculosis 9449/2007 assessed as inhibition of mycobacterial growth measured after 14 to 21 days of incubation by Sulas semisynthetic medium based assay; format: functional; details: time 14-21 day; in short: as §2
[8] = test system: Mycobacterium tuberculosis; experiment: Antimycobacterial activity against MDR clinical isolate Mycobacterium tuberculosis 7357/1998 assessed as inhibition of mycobacterial growth measured after 14 to 21 days of incubation by Sulas semisynthetic medium based assay; format: functional; details: time 14-21 day; in short: as §2
[9] = test system: Mycobacterium tuberculosis; experiment: Antimycobacterial activity against XDR clinical isolate Mycobacterium tuberculosis 7357/1998 assessed as inhibition of mycobacterial growth measured after 14 to 21 days of incubation by Sulas semisynthetic medium based assay; format: functional; details: time 14-21 day; in short: as §2
[10] = test system: Mycobacterium tuberculosis; experiment: Antimycobacterial activity against XDR clinical isolate Mycobacterium tuberculosis 8666/2010 assessed as inhibition of mycobacterial growth measured after 14 to 21 days of incubation by Sulas semisynthetic medium based assay; format: functional; details: time 14-21 day; in short: as §2
HepG2 = experiment: Cytotoxicity against human HepG2 cells incubated for 24 hrs by MTT assay; format: functional, cell-based; details: HepG2, 24 h
In short: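 HepG2 cells in DMEM with 10% FBS, seeded at 15 × 10³ cells/well and attached overnight. Exposed for 24 h to serial dilutions prepared from DMSO stocks, final DMSO ≤1%. Then given fresh medium with 0.5 mg/mL MTT for 1 h at 37 °C. Formazan dissolved in DMSO and read at 570 nm. IC50 from 4-parameter nonlinear regression; three independent experiments in triplicate, mean ± SD.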

H9c2 = experiment: Cytotoxicity against rat H9c2 cells assessed as cell viability incubated for 72 hrs by MTT spectrophotometric analysis; format: functional, cell-based; details: H9c2, 72 h
In short: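 HepG2 or rat H9c2 cells in DMEM with FBS, seeded at 10,000 cells/well. Treated 24 h later for 72 h, with 0.1% DMSO vehicle and 1% Triton X-100 as controls. MTT added (3 mg/mL solution) for 2 h at 37 °C, then cells lysed in isopropanol/0.1 M HCl/5% Triton X-100. Read at 570 nm minus 690 nm. Viability expressed as % of vehicle; IC50 derived where reached. At least four independent experiments.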

Staphylococcus aureus [11] = experiment: Antibacterial activity against Staphylococcus aureus C1947 assessed as inhibition of bacterial growth incubated for 24 to 48 hrs by microdilution broth method; format: functional, organism-based; details: time 24-48 hrs
In short: (§3)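 Clinical isolates kept at –70 °C and subcultured twice on Mueller-Hinton agar, using the second subculture. Broth microdilution in Mueller-Hinton broth at pH 7.4 with two-fold serial compound dilutions and DMSO ≤1% final. Inoculum was 10 μL of a 1.5 × 10⁸ CFU/mL suspension. Incubated at 36 °C ± 1 °C and read at 24 h and 48 h. MIC taken as 95% growth inhibition.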

Staphylococcus aureus [12] = experiment: Antibacterial activity against methicilin-resistant Staphylococcus aureus C1923 assessed as inhibition of bacterial growth incubated for 24 to 48 hrs by microdilution broth method; format: functional, organism-based; details: time 24-48 hrs
In short: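 Clinical isolates, stored at −70 °C, were passaged twice on Mueller-Hinton agar. Broth microdilution in Mueller-Hinton broth, pH 7.4, with twofold serial dilutions. DMSO was at most 1% final. Inoculum 1.5 × 10⁸ CFU/mL suspension. MIC is 95% growth inhibition, read after 24 and 48 h at 36 °C.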

[13] = test system: Staphylococcus epidermidis; experiment: Antibacterial activity against Staphylococcus epidermidis C1936 assessed as inhibition of bacterial growth incubated for 24 to 48 hrs by microdilution broth method; format: functional, organism-based; details: time 24-48 hrs; in short: as §3
Escherichia coli [14] = experiment: Antibacterial activity against Escherichia coli A1235 assessed as inhibition of bacterial growth incubated for 24 to 48 hrs by microdilution broth method; format: functional, organism-based; details: time 24-48 hrs; in short: as §3
Klebsiella pneumoniae [15] = experiment: Antibacterial activity against ESBL positive Klebsiella pneumoniae C1914 assessed as inhibition of bacterial growth incubated for 24 to 48 hrs by microdilution broth method; format: functional, organism-based; details: time 24-48 hrs; in short: as §3
[16] = Intrinsic clearance in human liver microsomes at 3 uM incubated for 5 to 45 min in presence of NADPH by LC-MS analysis; format: ADME, Microsome; details: time 5-45 min, read-out: CLH
Staphylococcus aureus [17] = experiment: Antibacterial activity against methicilin-resistant Staphylococcus aureus C1923 assessed as inhibition of bacterial growth at 125 uM incubated for 24 to 48 hrs by microdilution broth method; format: functional, organism-based; details: time 24-48 hrs
[18] = test system: Staphylococcus epidermidis; experiment: Antibacterial activity against Staphylococcus epidermidis C1936 assessed as inhibition of bacterial growth at 125 uM incubated for 24 to 48 hrs by microdilution broth method; format: functional, organism-based; details: time 24-48 hrs
Escherichia coli [19] = experiment: Antibacterial activity against Escherichia coli A1235 assessed as inhibition of bacterial growth at 125 uM incubated for 24 to 48 hrs by microdilution broth method; format: functional, organism-based; details: time 24-48 hrs
Klebsiella pneumoniae [20] = experiment: Antibacterial activity against ESBL negative Klebsiella pneumoniae C1950 assessed as inhibition of bacterial growth at 125 uM incubated for 24 to 48 hrs by microdilution broth method; format: functional, organism-based; details: time 24-48 hrs
Pseudomonas aeruginosa = experiment: Antibacterial activity against multidrug-resistant Pseudomonas aeruginosa A1245 assessed as inhibition of bacterial growth at 125 uM incubated for 24 to 48 hrs by microdilution broth method; format: functional, organism-based; details: time 24-48 hrs

SMILES | MIC99 (Mycobacterium avium) | MIC99 (Mycobacterium kansasii [1]) | MIC99 (Mycobacterium kansasii [2]) | MIC99 [5] | MIC99 [6] | MIC99 [7] | MIC99 [10] | IC50 (HepG2) | IC50 (H9c2) | Activity (Staphylococcus aureus [11]) | Activity (Staphylococcus aureus [12]) | Activity [13] | Activity (Escherichia coli [14]) | Activity (Klebsiella pneumoniae [15]) | microsomal CLint at 3 µM [16] | Activity (Staphylococcus aureus [17]) | Activity [18] | Activity (Escherichia coli [19]) | Activity (Klebsiella pneumoniae [20]) | Activity (Pseudomonas aeruginosa) | further results
COc1nc(N2CCOCC2)nc2ncn(Cc3ccc4ccccc4c3)c12 | 500 µM (≈ 188 µg/mL) | 32 µM (≈ 12 µg/mL) | 64 µM (≈ 24 µg/mL) | 8 µM (≈ 3 µg/mL) | 8 µM (≈ 3 µg/mL) | 16 µM (≈ 6.01 µg/mL) | 8 µM (≈ 3 µg/mL) | 64.3 µM | > 50 µM | inactive | inactive | inactive | inactive | inactive | – | – | – | – | – | – | MIC99 [3]: 16 µM (≈ 6.01 µg/mL); MIC99 [4]: 16 µM (≈ 6.01 µg/mL); MIC99 [8]: 16 µM (≈ 6.01 µg/mL); MIC99 [9]: 16 µM (≈ 6.01 µg/mL)
Nc1nc(N2CCOCC2)nc2ncn(Cc3ccc4ccccc4c3)c12 | > 500 µM | 16 µM (≈ 5.77 µg/mL) | 16 µM (≈ 5.77 µg/mL) | 2 µM (≈ 0.721 µg/mL) | 2 µM (≈ 0.721 µg/mL) | 4 µM (≈ 1.44 µg/mL) | 4 µM (≈ 1.44 µg/mL) | > 125 µM | > 50 µM | inactive | inactive | inactive | inactive | inactive | 16.8 µL/min/mg | inactive | inactive | inactive | inactive | inactive | –
CCNc1nc(N2CCOCC2)nc2ncn(Cc3ccc4ccccc4c3)c12 | 250 µM (≈ 97.1 µg/mL) | 8 µM (≈ 3.11 µg/mL) | 8 µM (≈ 3.11 µg/mL) | 2 µM (≈ 0.777 µg/mL) | 2 µM (≈ 0.777 µg/mL) | 4 µM (≈ 1.55 µg/mL) | 2 µM (≈ 0.777 µg/mL) | 63.9 µM | > 50 µM | inactive | inactive | inactive | inactive | inactive | 27 µL/min/mg | inactive | inactive | inactive | inactive | inactive | –
CCOc1nc(N2CCOCC2)nc2ncn(Cc3ccc4ccccc4c3)c12 | > 500 µM | 16 µM (≈ 6.23 µg/mL) | 16 µM (≈ 6.23 µg/mL) | 2 µM (≈ 0.779 µg/mL) | 2 µM (≈ 0.779 µg/mL) | 4 µM (≈ 1.56 µg/mL) | 2 µM (≈ 0.779 µg/mL) | 43.5 µM | > 50 µM | inactive | inactive | inactive | inactive | inactive | 24.4 µL/min/mg | inactive | inactive | inactive | inactive | inactive | –

Source: ChEMBL document CHEMBL5620421, “2,6-Disubstituted 7-(naphthalen-2-ylmethyl)-7H-purines as a new class of potent antitubercular agents inhibiting DprE1” (Eur J Med Chem, 2023)
